Measurements taken from publication PMC3068526 (Science (New York, N.Y.), 2010).

How the values were obtained:
human islet cells = test: insulin response of human islet cells to a glucose challenge; format: cell-based; settings: human islet cells pre-treated with compound
[1] = system: recombinant solubilized or microsomal GOAT; test: UV crosslinking of biotin-tagged benzoyl-phenylalanine analogs to GOAT; format: binding; settings: competitor at 100 μM
Summary of the method: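 Solubilized GOAT was UV-crosslinked with biotin-tagged benzophenylalanine-containing probe analogs (L5BP, F4BP) at 5 μM, with or without 100 μM unlabelled test compound as competitor. Cross-linked GOAT was detected on immunoblots with streptavidin, and loading was checked with anti-FLAG.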

UCP2 mRNA = test: QRT-PCR of islets and gastric fundus isolated from treated mice; format: in vivo, mouse
[2] = system: serotonin N-acetyltransferase; test: in vitro inhibition of serotonin N-acetyltransferase; format: biochemical; settings: at 10 μM
wt mice [3] = test: weight gain in wt mice fed a high fat diet; format: in vivo, mouse
[4] = system: ghrelin knockout C57BL6 mice; test: body weight and adiposity in ghrelin knockout mice; format: in vivo, mouse
GOAT = target: T1, GOAT (Homo sapiens, UniProt Q96T53); format: cell-based
T1 sequence (Q96T53 1-435): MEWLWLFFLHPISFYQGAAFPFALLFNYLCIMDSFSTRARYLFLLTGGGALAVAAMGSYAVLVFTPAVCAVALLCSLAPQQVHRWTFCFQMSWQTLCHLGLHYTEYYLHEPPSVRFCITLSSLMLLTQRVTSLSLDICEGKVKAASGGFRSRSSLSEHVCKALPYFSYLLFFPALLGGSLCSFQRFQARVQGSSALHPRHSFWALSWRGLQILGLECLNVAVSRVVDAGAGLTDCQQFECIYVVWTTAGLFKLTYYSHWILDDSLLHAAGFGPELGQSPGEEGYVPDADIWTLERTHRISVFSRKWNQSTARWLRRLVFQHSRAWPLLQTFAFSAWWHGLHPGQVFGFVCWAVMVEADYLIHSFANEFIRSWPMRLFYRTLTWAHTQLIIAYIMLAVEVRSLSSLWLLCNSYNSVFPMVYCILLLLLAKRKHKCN
Summary of the method: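 HeLa and HEK cells stably expressing GOAT and preproghrelin were grown in octanoic acid-supplemented medium. Acyl and desacyl ghrelin were measured after test compound exposure, either as a time course at 6 μM in HeLa cells or as a dose-response after 24 h incubation. IC50 was derived from the acyl ghrelin reduction.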

[5] = system: wild type (wt) C57BL6 animals; test: serum acyl and desacyl ghrelin levels in mice after intraperitoneal dosing; format: in vivo, mouse; settings: 11 μmol/kg (40 mg/kg) intraperitoneal, wt C57BL6 mice on MCT diet
Summary of the method: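 Wild-type C57BL6 mice on a medium-chain triglyceride diet were given a single IP dose of test compound at 11 μmol/kg (40 mg/kg), or the D4-Tat control or vehicle (n = 5). Serum acyl and desacyl ghrelin and percent acyl ghrelin were measured at 6, 12 and 24 h. Standard errors are reported.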

p300 HAT = test: in vitro inhibition of acetyl-CoA utilizing enzyme p300 HAT; format: biochemical; settings: at 10 μM
wt mice [6] = test: blood chemistries and blood cell counts after one month of treatment; format: in vivo, mouse
cell viability = test: cell viability; format: cell-based; settings: in the concentration range studied
PCAF HAT = test: in vitro inhibition of acetyl-CoA utilizing enzyme PCAF HAT; format: biochemical; settings: at 10 μM
[7] = system: recombinant microsomal GOAT; test: in vitro acyltransferase inhibition assay; format: biochemical; settings: 100 nM compound, within 5 min (5 min reaction), radioactive assay
wt C57BL6 mice = test: body weight and QMR fat/lean mass in wt mice on MCT diet, one month treatment; format: in vivo, mouse; settings: 11 μmol/kg IP every 24 h
Summary of the method: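 Wild-type C57BL6 mice on a medium-chain triglyceride diet received test compound at 11 μmol/kg IP every 24 h for one month (n = 5) or vehicle (n = 6). Body mass was recorded daily, and fat and lean mass were determined by quantitative magnetic resonance. Standard errors are reported.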

GHSR-1a receptor = GHSR-1a receptor antagonism; format: cell-based
ghrelin knockout animals = test: intraperitoneal glucose challenge in ghrelin knockout animals; format: in vivo, mouse; settings: compared to vehicle or to wt animals analyzed in parallel
[8] = ghrelin knockout mice on MCT diet, 11 μmol/kg, 1 mo

CCCCCCC(SCCNC(=O)CCNC(=O)[C@H](O)C(C)(C)COP(=O)(O)OP(=O)(O)OC[C@H]1O[C@@H](n2cnc3c(N)ncnc32)[C@H](O)[C@@H]1OP(=O)(O)O)C(=O)NC[C@H](NC(=O)[C@H](CO)NC(=O)CN)C(=O)N[C@@H](Cc1ccccc1)C(=O)N[C@@H](CC(C)C)C(=O)N[C@@H](CO)C(=O)N1CCC[C@H]1C(=O)N[C@@H](CCC(=O)O)C(=O)N[C@@H](Cc1c[nH]cn1)C(=O)N[C@@H](CCC(N)=O)C(=O)NCCCCCC(=O)N[C@@H](Cc1ccc(O)cc1)C(=O)NCC(=O)N[C@@H](CCCNC(=N)N)C(=O)N[C@@H](CCCCN)C(=O)N[C@@H](CCCCN)C(=O)N[C@@H](CCCNC(=N)N)C(=O)N[C@@H](CCCNC(=N)N)C(=O)N[C@@H](CCC(N)=O)C(=O)N[C@@H](CCCNC(=N)N)C(=O)N[C@@H](CCCNC(=N)N)C(=O)N[C@@H](CCCNC(=N)N)C(N)=O (stereo partly shown) [GO-CoA-Tat]
insulin response to a glucose challenge (human islet cells): statistically significant increase in insulin response | blocking of cross-linking of F4BP/L5BP analogs to GOAT (competitor) [1]: can be blocked by GO-CoA-Tat | effects on UCP2 mRNA in the gastric fundus (UCP2 mRNA; gastric fundus from mice treated 24 h prior to isolation, n = 3): non-statistically significant effects | reduction in UCP2 mRNA in islets (UCP2 mRNA; islets isolated from mice treated 24 h prior to isolation, compared to D4-tat treated mice, n = 3): 20 fold | levels of insulin, ghrelin, or GHSR mRNAs in islets (UCP2 mRNA; islets isolated from treated mice, compared to D4-tat treated mice): no change | inhibition of serotonin N-acetyltransferase [2]: less than 15% | fat mass (wt mice [3]): relative reduction of fat mass | food intake (wt mice [3]): no effect on food intake | lean mass (wt mice [3]): without a change in lean mass | weight gain (wt mice [3]): slowed weight gain | fat mass (QMR) [4, 8]: did not significantly alter | lean mass (QMR) [4, 8]: did not significantly alter | weight ([4]; ghrelin knockout mice on MCT diet, 11 μmol/kg, 1 mo, n = 5 vs vehicle n = 5): did not significantly alter | weight gain of treated ghrelin knockout mice versus treated age-matched wt mice ([4]; separate long term study, one month of administration): gained more weight | inhibition of production of desacyl ghrelin (GOAT; GOAT/preproghrelin stably expressing HeLa and HEK cells): not desacyl ghrelin | exposure time needed for maximal inhibition of acyl ghrelin (GOAT; preproghrelin/GOAT-transfected HeLa and HEK cells, 6 μM in HeLa time course): 24 h | serum levels of desacyl ghrelin [5]: no significant effect | time of maximum inhibition of serum acyl ghrelin after administration [5]: 6 h | serum levels of acyl ghrelin ([5]; n = 5, 6, 12 and 24 h): decreased serum levels of acyl ghrelin | inhibition of p300 HAT (p300 HAT): less than 15% | IGF-1 levels (wt mice [6]): lower IGF-1 levels | blood glucose (wt mice [6]): lower blood glucose | generalized toxicity by blood chemistries and blood cell counts (wt mice [6]): no evidence of liver, renal, pancreas, or bone marrow toxicities | toxicity to cell viability (cell viability): non-toxic | inhibition of PCAF HAT (PCAF HAT): less than 15% | GOAT inhibition [7]: Virtually complete GOAT inhibition | weight gain (wt C57BL6 mice; n = 5 vs vehicle n = 6): prevented the significant weight gain | fat mass (QMR) (wt C57BL6 mice; relative to controls): significantly lower fat mass | lean mass (QMR) (wt C57BL6 mice; relative to controls): but not lean mass | antagonism of GHSR-1a receptor (GHSR-1a receptor): does not antagonize | effect in glucose challenge (ghrelin knockout animals): did not have a significant effect
